Bioassay records deposited in PubChem by several laboratories.
M1 ag = M1 muscarinic receptor agonists, primary screen, CHO-M1 cells, Fluo-4 calcium, agonist mode. B-score at 10 µM. 3% of 64,000 active. Fluo-4 calcium fluorescence; active compounds read high. AID 626, 2007. Muscarinic acetylcholine receptor M1;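 active = fluorescence rise, raw or as B-score row- and column-corrected plate score, outside the 99.7% band of its plate's samples, either direction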
M1 antagonist = antagonists of rat M1 muscarinic receptor | 3.4% of 64,000 active | CHO-M1 cells, Fluo-4 calcium, ACh EC80 antagonist mode; active compounds read low | Muscarinic acetylcholine receptor M1 (Rattus norvegicus), P08482 | AID 628, 2007 | B-score at 10 µM;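 active = calcium fluorescence response, raw or row-and-column corrected B-score, differing from the plate sample mean either way at a set confidence level, mostly lower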
Target sequence (P08482 whole entry, looked up): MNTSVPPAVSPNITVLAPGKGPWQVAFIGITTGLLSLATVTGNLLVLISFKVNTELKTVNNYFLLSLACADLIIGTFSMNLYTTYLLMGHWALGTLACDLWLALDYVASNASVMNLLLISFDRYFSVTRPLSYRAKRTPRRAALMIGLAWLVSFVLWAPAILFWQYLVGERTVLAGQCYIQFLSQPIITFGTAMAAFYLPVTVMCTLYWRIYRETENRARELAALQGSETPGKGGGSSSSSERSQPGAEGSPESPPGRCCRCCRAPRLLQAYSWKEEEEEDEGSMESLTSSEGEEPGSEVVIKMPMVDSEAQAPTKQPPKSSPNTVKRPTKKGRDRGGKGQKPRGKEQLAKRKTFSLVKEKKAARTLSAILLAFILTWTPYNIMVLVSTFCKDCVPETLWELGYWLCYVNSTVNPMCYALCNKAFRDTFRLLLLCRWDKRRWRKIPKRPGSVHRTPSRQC
D1 allo mod = D1 CRE-luciferase signal change, two-sided – cell-based, HEK293 D1, dopamine EC30, D1 allosteric modulator project, primary screen; AID 641, 2007; 5.9% of 58,000 active; dopamine EC30 potentiation; actives deviate in either direction; B-score at 10 µM; D(1A) dopamine receptor (Homo sapiens), P21728;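 active = luminescence count or its row- and column-corrected plate score outside the 99.7% band of the plate's sample wells, on either side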
mHtt clearance = clearance of mutant huntingtin inclusions, primary screen, imaging, HeLa Exon1htt(103Q)mCFP, confocal imaging; aggregate imaging; zero = plate's median compound well; inhibition, % at 1.5 µM; 0.42% of 47,000 active;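 active = inhibition of aggregate fluorescence above about 70%, also judged a hit by eye on the cell image, limit read from the data, passing the limit was not always enough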;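 also: cells exposed to compound for three days before fixation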
AP ELISA ortho = alternative complement pathway inhibitors, primary screen, biochemical, ELISA, human serum, orthogonally pooled compounds | LPS-coated ELISA, C3 deposition; tested in compound mixtures | 0.08% of 62,000 active | inhibition, % at 5 µM | AID 1235, 2008;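 active = inhibition above 30% in each of the two pooled mixtures holding the compound, so the lower value exceeds 30%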;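 also: 0% = serum in Mg-EGTA without compound and 100% = EDTA serum blank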
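Assay system: Human serum alternative complement pathway, C3 deposition on LPS-coated wells | Incubation: 1 h serum-compound exposure at 37 °C | Doses: 5 µM per compound in ten-compound mixtures | Read-out: Percent inhibition | Technique: ELISA with HRP anti-human C3 antibody, TMB substrate, absorbance 450 nm | Replication: Two pool placements per compound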
The depositor's hits bear a star; ? = inconclusive; nt = no result shown. A selection: hits, their analogues and other compounds. The true share with any hit is near 9%.

SMILES | M1 ag | M1 antagonist | D1 allo mod | mHtt clearance | AP ELISA ortho
O=C(Cc1ccc(S(=O)(=O)N2CCOCC2)s1)NCC1CCCCC1 | -1.17 | 0.187 | -7.03* | -0.1 | 6.0
CCOc1ccc(C2/C(=C(/O)c3ccc(Cl)cc3)C(=O)C(=O)N2CCCN(C)C)cc1OC (centres undefined) | 0.61 | 0.016 | 0.31 | nt | 4.4
N#Cc1cc(C#N)c(N2CCN(c3ccccn3)CC2)nc1N | nt | nt | nt | -7.7 | nt
Cc1ccc(-c2nc(-c3ccccn3)no2)cc1 | 0.363 | -0.591 | -7.59* | -35.5 | 6.3
O=C(c1cc2ccccc2o1)N1CCN=C1SCc1cccc(F)c1 | 0.164 | 0.829 | -0.954 | -11.2 | 20.2
COc1cc(-c2nc3ccccn3c2NCC2CCCO2)ccc1O (centres undefined) | 3.29* | -1.15 | -2.21 | -45.4 | -4.6
O=C(Nc1cccc(O)c1)c1ccc(Br)c(S(=O)(=O)N2CCCCC2)c1 | 0.321 | 1 | -1.22 | nt | 4.6
COC(=O)c1ccccc1S(=O)(=O)N(Cc1ccco1)Cc1cc2cc(OC)ccc2[nH]c1=O | 7.72* | -0.19 | -0.0143 | -10.8 | 9.5
COC(=O)CS(=O)(=O)c1ccc2c(c1)CC(=O)N2 | 0.0816 | 0.62 | 0.435 | 8.4 | -2.6
CCOC(=O)c1cc(-c2ccco2)nc2c1c(C)nn2CCC#N | 0.37 | 1.07* | 0.464 | 5.4 | -10.6
CCCC(=O)N1CCN(c2ccc(NC(=O)c3ccccc3)cc2)CC1 | -0.422 | -3 | 0.123 | ? | 12.8
CC12C=CC3(CN(Cc4ccccc4)C(=O)C3C1C(=O)NC1CC1)O2 (centres undefined) | -0.172 | 0.155 | 0.158 | nt | 1.6
Cc1ccc(CNC(=O)CSc2n[nH]c(N)n2)cc1 | -0.241 | 0.0246 | -0.0255 | 82.2* | 1.4
COc1ccccc1NC(=O)CN(Cc1ccccc1)S(C)(=O)=O | nt | nt | nt | 29.0 | nt
CCCCOc1ccc(C(=O)Nc2ccc(N3CCN(C)CC3)cc2)cc1 | -0.314 | -2.39 | -3.16* | -17.2 | -3.4
Cc1ccc(NC(=O)NC2=N/C(=C(/C#N)C(=O)N3CCCC3)c3ccccc32)cc1 | 1.68 | 0.236 | -3.8* | nt | 0.5
Cc1cc(-c2ccccc2)c2c3c(cn2n1)c(=O)n(C)c(=O)n3C | -0.43 | 1.41 | 3.86 | -24.7 | 0.0
Cc1ccc(CSc2nc3c(c(=O)[nH]c(=O)n3C)n2CCC(C)C)cc1 | 0.0434 | 0.00818 | 4.04 | 4.6 | 16.4
COC(=O)c1cc(=O)n2c(-c3ccccc3)csc2n1 | 0.032 | 0.0223 | 0.018 | 25.4 | -15.2
O=C(CCN1CCN(c2ccc(Cl)cc2)CC1)Nc1ccccc1F | 0.0296 | 2.1* | -0.305 | 20.3 | 2.8
COc1ccc(OC)c(C(c2nnnn2C2CCCC2)N2CCc3ccccc3C2)c1 (centres undefined) | 4.32 | 0.891 | -0.965 | 73.4* | -5.5
Cc1nnc(SCCn2c(N3CCC(Cc4ccccc4)CC3)nc3c2c(=O)[nH]c(=O)n3C)s1 | -0.619 | -0.763 | 0.42 | nt | 3.1
O=c1c(Cc2ccccc2O)c(O)nc2n1CCCS2 | 0.63 | 0.0831 | -2.33* | nt | 19.6
Cc1noc(C)c1CSCC(=O)OCc1nc2ccccc2c(=O)n1CC#N | -1.67 | 0.398 | -0.478 | nt | nt
Clc1cccc(-c2nc(-c3ccccn3)no2)c1 | -1.49 | 0.566 | -6.91* | 14.9 | 4.0
SMILES | M1 ag | M1 antagonist | D1 allo mod | mHtt clearance | AP ELISA ortho
CC(C)Cc1nc2oc3c(NCc4cccnc4)ncnc3c2c2c1CCC2 | 0.512 | -0.178 | 4.78* | 28.8 | -7.6
Cc1ccc(C(=O)CN(C(=O)c2ccc(Cl)c(Cl)c2)N2C(=O)C3C4C=CC(C4)C3C2=O)cc1 (centres undefined) | nt | nt | nt | -29.3 | nt
O=C(Nc1nccs1)c1cccc(S(=O)(=O)N2CCOCC2)c1 | 0 | 0.442 | 0.936 | -4.5 | -1.2
CCn1c(=S)sc2c(=O)n(-c3ccccc3)c(SC)nc21 | -0.795 | -0.685 | 1.17 | 6.6 | 19.8
CCC(=O)NC(Nc1ncc(C)s1)(C(=O)OC)C(F)(F)F (centres undefined) | nt | nt | nt | 70.2* | nt
COc1ccc(C(=O)Cn2c(N3CCOCC3)nc3ccccc32)cc1OC | 0.083 | -0.669 | -2.98* | nt | 9.5
COc1ccc(C(=O)n2nc(-c3ccco3)nc2SC)cc1OC | 0 | 0 | 0.429 | nt | 101.6*
Cn1cc(S(=O)(=O)NCc2ccco2)c(=O)n(C)c1=O | -1.5 | 0.806 | -1.17 | nt | 12.3
COc1ccc(CC(=O)OCC(=O)NC(=O)NC2CCCCC2)cc1 | 0.265 | -1.05 | 0.617 | nt | 10.1
O=C1c2ccccc2S(=O)(=O)N1CCOc1ccc(F)cc1 | -0.196 | 0.122 | -0.177 | nt | -9.5
C=CCOc1ccccc1/C=c1\sc2nc(-c3oc4ccccc4c3C)nn2c1=O | 5.16* | -0.283 | -0.0549 | -40.4 | 3.8
CSc1nc(-c2ccco2)nn1C(=O)c1cccs1 | -0.133 | 0.674 | nt | nt | 1.1
Cc1cc(C)cc(N2CCCn3c2nc2c3c(=O)n(CC(=O)OCc3ccccc3)c(=O)n2C)c1 | -0.204 | -0.336 | -1.11* | -37.1 | 8.5
COCCN1Cc2cccc(C(=O)Nc3cccnc3)c2C1=O | 0.0173 | -0.135 | 2.93 | -77.1 | 11.8
CC1CCc2c(C(=O)N3CCN(S(=O)(=O)c4cccs4)CC3)csc2C1 (centres undefined) | -0.276 | 1 | 0.612 | nt | nt
CCOc1cc(C(=O)OCc2ccc(C(=O)OC)o2)cc(Br)c1OC | -0.382 | -0.616 | 0.383 | 24.2 | 5.0
CCOCCn1c(=O)c2c(nc3n2CCN3c2ccc(CC)cc2)n(C)c1=O | 0.374 | 0.525 | -0.839 | nt | 6.4
COc1ccc(OC)c(C(C)NC(=O)c2ccco2)c1 (centres undefined) | -0.551 | 0.585 | -0.24 | -7.2 | 17.8
S=C1NCCOCCOCCOCCOCCNC(=S)NCCOCCOCCOCCOCCN1 | nt | nt | nt | 77.7* | nt
O=C(Cn1nnc(-c2ccccc2F)n1)Nc1ccc(C(=O)N2CCOCC2)cc1 | -0.97 | 0.648 | -1.14 | nt | 15.3
COC(=O)c1ccc(N(C(=O)CNC(=O)c2ccco2)C(C(=O)NC2CCCC2)c2ccco2)cc1 (centres undefined) | nt | nt | nt | -34.9 | nt
COCCN1Cc2cccc(C(=O)Nc3ccc(S(=O)(=O)N4CCCCC4)cc3)c2C1=O | nt | nt | 6.76* | nt | 11.4
CCOc1ccc(NC(=O)c2cc3n(n2)C(C(F)(F)F)CC(c2ccco2)N3)cc1 (centres undefined) | -1.09 | -1.01 | -7.48* | nt | -11.5
CC(CN1CCCC(C(N)=O)C1)c1ccccc1 (centres undefined) | 0.079 | -0.587 | -3.43* | -9.3 | 3.3
CC(=O)N1CCN2C(=O)C1CCCC(=O)c1cc(C)ccc12 (centres undefined) | nt | nt | nt | 45.3 | nt
SMILES | M1 ag | M1 antagonist | D1 allo mod | mHtt clearance | AP ELISA ortho
O=C(NCCN1CCCCCC1)c1ccc(N2CCCC2=O)cc1 | -1.11 | 2.3* | 0.107 | 15.1 | 7.7
COc1ccc(OC)c(NC2=NC3(CCCCC3)N=C(N)N2)c1 | 0.0346 | -0.494 | -5.21* | nt | 10.0
COc1cccc(NC(=O)c2ocnc2C)c1 | 0.784 | 0.74 | -1.3 | 16.2 | 2.5
CCOC(=O)Cc1csc(NS(=O)(=O)Cc2ccccc2)n1 | -0.249 | 2.59* | -0.00441 | nt | 2.8
COC(=O)C(C)Sc1nc2c(cnn2-c2ccc(C)cc2)c(=O)[nH]1 (centres undefined) | 0.449 | 0.189 | 1.53 | -28.4 | 10.1
O=C(COc1ccccc1)Nc1nn[nH]n1 | -0.00478 | 0.0488 | -0.378 | nt | 9.1
Cc1onc(-c2c(F)cccc2Cl)c1C(=O)NCc1ccccn1 | -0.513 | 0.523 | -4.17* | nt | 9.2
